Laboratory results as given in ChEMBL document CHEMBL1125797, “Synthesis, characterization and myocardial uptake of cationic bis(arene)technetium(I) complexes” (J Med Chem, 1991).

Tests used:
Rattus norvegicus [1] = assay: Biodistribution of compound in rat lungs at 45 min after intravenous administration; assay type: ADME, organism-based, Lung; details: in vivo, 0.75 h
Summary of the method: (§1)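 Rats received the 99mTc complex in normal saline (~12.5 μCi/mL) by lateral tail vein injection at ~25 μCi/kg and were killed by cervical dislocation at the stated time. Tissues were washed with saline, blotted, weighed and γ-counted to give percent injected dose/g. Time-course values are averages of male and female rats.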

Rattus norvegicus [2] = assay: Biodistribution of compound in rat gonads at 90 min after intravenous administration; assay type: ADME, organism-based, Gonad; details: in vivo, 1.5 h
Summary of the method: (§2)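 Time course in Sprague-Dawley rats after lateral tail-vein injection of the 99mTc complex in normal saline (~12.5 μCi/mL) at ~25 μCi/kg. Tissues were sampled at the stated times, washed with saline, blotted, weighed and γ-counted to give percent injected dose per g. Values are averages of male and female rats.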

Rattus norvegicus [3] = assay: Biodistribution of compound in rat bone marrow at 360 min after intravenous administration; assay type: ADME, organism-based; details: in vivo, 6 h; summary of the method: as §2
Rattus norvegicus [4] = assay: Biodistribution of compound in rat heart after 5 min of administration.; assay type: ADME, organism-based; details: in vivo
Summary of the method: (§3)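 Female Sprague-Dawley rats (150–200 g) received the complex in normal saline (~12.5 μCi/mL) through a lateral tail vein at ~25 μCi/kg. Rats were killed by cervical dislocation 5 min after injection. Tissues were washed with saline, blotted, weighed and γ-counted to give percent injected dose/g tissue.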

Rattus norvegicus [5] = assay: Biodistribution of compound in rat eye at 1440 min after intravenous administration; assay type: ADME, organism-based; details: in vivo, 24 h; summary of the method: as §2
Rattus norvegicus [6] = assay: Biodistribution of compound in rat muscle at 1440 min after intravenous administration; assay type: ADME, organism-based, Muscle tissue; details: in vivo, 24 h; summary of the method: as §1
Rattus norvegicus [7] = assay: Biodistribution of compound in rat feces at 360 min after intravenous administration; assay type: ADME, organism-based; details: in vivo, 6 h
Rattus norvegicus [8] = assay: Biodistribution of compound in rat liver after 5 min of administration.; assay type: ADME, organism-based; details: in vivo; summary of the method: as §3
Rattus norvegicus [9] = assay: Biodistribution of compound in rat blood at 360 min after intravenous administration; assay type: ADME, organism-based; details: in vivo, 6 h; summary of the method: as §2
Rattus norvegicus [10] = assay: Biodistribution of compound in rat bone at 1440 min after intravenous administration; assay type: ADME, organism-based, Bone element; details: in vivo, 24 h; summary of the method: as §2
Rattus norvegicus [11] = assay: Biodistribution of compound in rat brain after 5 min of administration; assay type: ADME, organism-based; details: in vivo
Rattus norvegicus [12] = assay: Biodistribution of compound in rat bone marrow at 5 min after intravenous administration; assay type: ADME, organism-based; details: in vivo; summary of the method: as §2
Rattus norvegicus [13] = assay: Biodistribution of compound in rat heart at 90 min after intravenous administration; assay type: ADME, organism-based; details: in vivo, 1.5 h; summary of the method: as §2
Rattus norvegicus [14] = assay: Biodistribution of compound in rat eye at 90 min after intravenous administration; assay type: ADME, organism-based; details: in vivo, 1.5 h; summary of the method: as §2
Rattus norvegicus [15] = assay: Biodistribution of compound in rat gonads at 5 min after intravenous administration; assay type: ADME, organism-based, Gonad; details: in vivo; summary of the method: as §2
Rattus norvegicus [16] = assay: Biodistribution of compound in rat bone marrow at 1440 min after intravenous administration; assay type: ADME, organism-based; details: in vivo, 24 h; summary of the method: as §2
Rattus norvegicus [17] = assay: Biodistribution of compound in rat blood at 45 min after intravenous administration; assay type: ADME, organism-based; details: in vivo, 0.75 h; summary of the method: as §2
Rattus norvegicus [18] = assay: Biodistribution of compound in rat bone at 360 min after intravenous administration; assay type: ADME, organism-based, Bone element; details: in vivo, 6 h; summary of the method: as §2
Rattus norvegicus [19] = assay: Biodistribution of compound in rat liver at 45 min after intravenous administration; assay type: ADME, organism-based; details: in vivo, 0.75 h; summary of the method: as §1
Rattus norvegicus [20] = assay: Biodistribution of compound in rat kidney at 90 min after intravenous administration; assay type: ADME, organism-based; details: in vivo, 1.5 h; summary of the method: as §2
Rattus norvegicus [21] = assay: Biodistribution of compound in rat muscle at 360 min after intravenous administration; assay type: ADME, organism-based, Muscle tissue; details: in vivo, 6 h; summary of the method: as §1
Rattus norvegicus [22] = assay: Biodistribution of compound in rat gonads at 180 min after intravenous administration; assay type: ADME, organism-based, Gonad; details: in vivo, 3 h; summary of the method: as §2
Rattus norvegicus [23] = assay: Biodistribution of compound in rat kidney at 5 min after intravenous administration; assay type: ADME, organism-based; details: in vivo; summary of the method: as §2
Rattus norvegicus [24] = assay: Biodistribution of compound in rat lungs at 180 min after intravenous administration; assay type: ADME, organism-based, Lung; details: in vivo, 3 h; summary of the method: as §1
Rattus norvegicus [25] = assay: Biodistribution of compound in rat blood at 180 min after intravenous administration; assay type: ADME, organism-based; details: in vivo, 3 h; summary of the method: as §2
Rattus norvegicus [26] = assay: Biodistribution of compound in rat eye at 5 min after intravenous administration; assay type: ADME, organism-based; details: in vivo; summary of the method: as §2
Rattus norvegicus [27] = assay: Biodistribution of compound in rat eye at 45 min after intravenous administration; assay type: ADME, organism-based; details: in vivo, 0.75 h; summary of the method: as §2
Rattus norvegicus [28] = assay: Biodistribution of compound in rat bone marrow at 180 min after intravenous administration; assay type: ADME, organism-based; details: in vivo, 3 h; summary of the method: as §2
Rattus norvegicus [29] = assay: Biodistribution of compound in rat kidney at 1440 min after intravenous administration; assay type: ADME, organism-based; details: in vivo, 24 h; summary of the method: as §2
Rattus norvegicus [30] = assay: Biodistribution of compound in rat lungs at 90 min after intravenous administration; assay type: ADME, organism-based, Lung; details: in vivo, 1.5 h; summary of the method: as §1
Rattus norvegicus [31] = assay: Biodistribution of compound in rat lungs at 360 min after intravenous administration; assay type: ADME, organism-based, Lung; details: in vivo, 6 h; summary of the method: as §1
Rattus norvegicus [32] = assay: Biodistribution of compound in rat kidney after 5 min of administration.; assay type: ADME, organism-based; details: in vivo; summary of the method: as §3
Rattus norvegicus [33] = assay: Biodistribution of compound in rat liver at 90 min after intravenous administration; assay type: ADME, organism-based; details: in vivo, 1.5 h; summary of the method: as §1
Rattus norvegicus [34] = assay: Biodistribution of compound in rat gonads at 360 min after intravenous administration; assay type: ADME, organism-based, Gonad; details: in vivo, 6 h; summary of the method: as §2
Rattus norvegicus [35] = assay: Biodistribution of compound in rat heart at 1440 min after intravenous administration; assay type: ADME, organism-based; details: in vivo, 24 h; summary of the method: as §2

- Dose/g (Rattus norvegicus [1]): 1.5 % dose/organ
- Dose/g (Rattus norvegicus [2]): 0.074 % dose
- Dose/g (Rattus norvegicus [3]): 0.11 % dose/organ
- Dose/g (Rattus norvegicus [4]): 3.4%
- Dose/g (Rattus norvegicus [5]): 0.01 % dose/organ
- Dose/g (Rattus norvegicus [6]): 56 % dose/organ
- Dose/g (Rattus norvegicus [7]): 0.3 % dose
- Dose/g (Rattus norvegicus [8]): 0.67%
- Dose/ml (Rattus norvegicus [9]): 0.15 % dose
- Dose/g (Rattus norvegicus [10]): 1.7 % dose/organ
- Dose/g (Rattus norvegicus [11]): 0.02%
- Dose/g (Rattus norvegicus [12]): 0.43 % dose/organ
- Dose/g (Rattus norvegicus [13]): 2.78 % dose
- Dose/g (Rattus norvegicus [14]): 0.021 % dose
- Dose/g (Rattus norvegicus [15]): 0.099 % dose
- Dose/g (Rattus norvegicus [16]): 0.1 % dose/organ
- Dose/ml (Rattus norvegicus [17]): 0.51 % dose
- Dose/g (Rattus norvegicus [18]): 1.4 % dose
- Dose/g (Rattus norvegicus [19]): 4 % dose
- Dose/g (Rattus norvegicus [20]): 3.9 % dose/organ
- Dose/g (Rattus norvegicus [21]): 31 % dose/organ
- Dose/g (Rattus norvegicus [22]): 0.58 % dose
- Dose/g (Rattus norvegicus [23]): 7.1 % dose
- Dose/g (Rattus norvegicus [24]): 0.81 % dose/organ
- Dose/ml (Rattus norvegicus [25]): 0.19 % dose
- Dose/g (Rattus norvegicus [26]): 0.03 % dose
- Dose/g (Rattus norvegicus [27]): 0.023 % dose
- Dose/g (Rattus norvegicus [28]): 0.2 % dose/organ
- Dose/g (Rattus norvegicus [29]): 0.2 % dose
- Dose/g (Rattus norvegicus [30]): 1.17 % dose/organ
- Dose/g (Rattus norvegicus [31]): 0.7 % dose/organ
- Dose/g (Rattus norvegicus [32]): 6.7%
- Dose/g (Rattus norvegicus [33]): 2.5 % dose/organ
- Dose/g (Rattus norvegicus [34]): 0.039 % dose
- Dose/g (Rattus norvegicus [35]): 1.27 % dose
Substance: Bis(1,2,3,5-tetramethylbenzene)technetium
